“And” between values parts separate entries of the source, which are not always exact repeats. Identical values can stand only once.
Tested on: HEK-293T
Assay: Multiplex assay against HEK293T
Type: toxicity, cell-based
Settings: human, number of replicates 2
Procedure, shortened: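 On a CQ1 microscope at 37°C and 5% CO2, live cells were imaged after compound addition. They had been stained at seeding with Hoechst33342, BioTracker Green Microtubule Cytoskeleton Dye, MitoTracker Red and Annexin V Alexa Fluor 680. CellPathfinder machine-learning gating assigned cells to Hoechst high-intensity objects or normal cells, normal cells to healthy, pyknosed or fragmented nuclei, and pyknosed cells to mitotic or apoptotic. Tubulin, mitochondrial-mass and membrane-permeability phenotypes are per cents of healthy-nucleus cells.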

[1] = 12 h, 1 µM, compound concentration 1 uM
[2] = 12 h, 10 µM, compound concentration 10 uM
[3] = 24 h, 1 µM, compound concentration 1 uM
[4] = 24 h, 10 µM, compound concentration 10 uM
[5] = 48 h, 1 µM, compound concentration 1 uM
[6] = 48 h, 10 µM, compound concentration 10 uM

## NCC1CCC(CNc2nc(NCc3ccccc3OC(F)(F)F)ncc2[N+](=O)[O-])CC1 (configuration not stated)
[1]
  Population Apoptotic (%): 50% and 53%
  Population Fragmented Nuclei (%): 3% and 4%
  Population Healthy Nuclei (%): 86% and 81%
  Population Hoechst High Intensity Objects (%): 9% and 10%
  Population Membrane Permeable-Phenotype (%): 5% and 1%
  Population Mitochondria Different-Phenotype (%): 23% and 25%
  Population Mitotic Cells (%): 50% and 46%
  Population Normal (%): 90% and 89%
  Population Pyknosed Nuclei (%): 9% and 14%
  Population Tubulin-Different-Phenotype (%): 86% and 81%
  Total Cell Count: 881 and 733
[2]
  Population Apoptotic (%): 73% and 77%
  Population Fragmented Nuclei (%): 6% and 2%
  Population Healthy Nuclei (%): 79% and 81%
  Population Hoechst High Intensity Objects (%): 8% and 9%
  Population Membrane Permeable-Phenotype (%): 1%
  Population Mitochondria Different-Phenotype (%): 82%
  Population Mitotic Cells (%): 26% and 22%
  Population Normal (%): 91% and 90%
  Population Pyknosed Nuclei (%): 13% and 16%
  Population Tubulin-Different-Phenotype (%): 93% and 91%
  Total Cell Count: 345 and 365
[3]
  Population Apoptotic (%): 40% and 60%
  Population Fragmented Nuclei (%): 6% and 5%
  Population Healthy Nuclei (%): 85%
  Population Hoechst High Intensity Objects (%): 8% and 9%
  Population Membrane Permeable-Phenotype (%): 4% and 2%
  Population Mitochondria Different-Phenotype (%): 9% and 10%
  Population Mitotic Cells (%): 59% and 40%
  Population Normal (%): 91% and 90%
  Population Pyknosed Nuclei (%): 7% and 9%
  Population Tubulin-Different-Phenotype (%): 70% and 65%
  Total Cell Count: 1307 and 1039
[4]
  Population Apoptotic (%): 67% and 68%
  Population Fragmented Nuclei (%): 4% and 2%
  Population Healthy Nuclei (%): 79% and 81%
  Population Hoechst High Intensity Objects (%): 9% and 7%
  Population Membrane Permeable-Phenotype (%): 0% and 2%
  Population Mitochondria Different-Phenotype (%): 81% and 78%
  Population Mitotic Cells (%): 32% and 31%
  Population Normal (%): 90% and 92%
  Population Pyknosed Nuclei (%): 15%
  Population Tubulin-Different-Phenotype (%): 94% and 95%
  Total Cell Count: 375 and 418
[5]
  Population Apoptotic (%): 12% and 31%
  Population Fragmented Nuclei (%): 17% and 10%
  Population Healthy Nuclei (%): 80% and 86%
  Population Hoechst High Intensity Objects (%): 11% and 12%
  Population Membrane Permeable-Phenotype (%): 5% and 3%
  Population Mitochondria Different-Phenotype (%): 0% and 1%
  Population Mitotic Cells (%): 87% and 68%
  Population Normal (%): 88% and 87%
  Population Pyknosed Nuclei (%): 2% and 3%
  Population Tubulin-Different-Phenotype (%): 42% and 39%
  Total Cell Count: 2914 and 2116
[6]
  Population Apoptotic (%): 67% and 62%
  Population Fragmented Nuclei (%): 6% and 5%
  Population Healthy Nuclei (%): 80%
  Population Hoechst High Intensity Objects (%): 7% and 9%
  Population Membrane Permeable-Phenotype (%): 4% and 3%
  Population Mitochondria Different-Phenotype (%): 70% and 57%
  Population Mitotic Cells (%): 32% and 37%
  Population Normal (%): 92% and 90%
  Population Pyknosed Nuclei (%): 13%
  Population Tubulin-Different-Phenotype (%): 93% and 94%
  Total Cell Count: 433 and 530

## CCCCOc1c(C(=O)c2c(F)cc(C)cc2F)c[nH]c2nncc1-2
[1]
  Population Apoptotic (%): 54% and 43%
  Population Fragmented Nuclei (%): 3% and 2%
  Population Healthy Nuclei (%): 87% and 86%
  Population Hoechst High Intensity Objects (%): 7% and 6%
  Population Membrane Permeable-Phenotype (%): 3% and 4%
  Population Mitochondria Different-Phenotype (%): 11% and 7%
  Population Mitotic Cells (%): 45% and 56%
  Population Normal (%): 92% and 93%
  Population Pyknosed Nuclei (%): 9% and 11%
  Population Tubulin-Different-Phenotype (%): 58% and 46%
  Total Cell Count: 782 and 748
[2]
  Population Apoptotic (%): 50% and 64%
  Population Fragmented Nuclei (%): 3%
  Population Healthy Nuclei (%): 85% and 81%
  Population Hoechst High Intensity Objects (%): 10% and 11%
  Population Membrane Permeable-Phenotype (%): 7% and 4%
  Population Mitochondria Different-Phenotype (%): 17%
  Population Mitotic Cells (%): 50% and 35%
  Population Normal (%): 89% and 88%
  Population Pyknosed Nuclei (%): 11% and 14%
  Population Tubulin-Different-Phenotype (%): 77% and 74%
  Total Cell Count: 766 and 710
[3]
  Population Apoptotic (%): 34% and 50%
  Population Fragmented Nuclei (%): 7% and 5%
  Population Healthy Nuclei (%): 85%
  Population Hoechst High Intensity Objects (%): 10% and 11%
  Population Membrane Permeable-Phenotype (%): 1% and 3%
  Population Mitochondria Different-Phenotype (%): 4% and 5%
  Population Mitotic Cells (%): 65% and 50%
  Population Normal (%): 89% and 88%
  Population Pyknosed Nuclei (%): 7% and 8%
  Population Tubulin-Different-Phenotype (%): 32% and 46%
  Total Cell Count: 1018 and 1015
[4]
  Population Apoptotic (%): 59% and 67%
  Population Fragmented Nuclei (%): 5%
  Population Healthy Nuclei (%): 82% and 83%
  Population Hoechst High Intensity Objects (%): 9% and 10%
  Population Membrane Permeable-Phenotype (%): 3% and 2%
  Population Mitochondria Different-Phenotype (%): 5%
  Population Mitotic Cells (%): 40% and 32%
  Population Normal (%): 90% and 89%
  Population Pyknosed Nuclei (%): 11%
  Population Tubulin-Different-Phenotype (%): 57% and 52%
  Total Cell Count: 954 and 851
[5]
  Population Fragmented Nuclei (%): 17% and 10%
  Population Healthy Nuclei (%): 79% and 86%
  Population Hoechst High Intensity Objects (%): 16%
  Population Membrane Permeable-Phenotype (%): 4% and 2%
  Population Mitochondria Different-Phenotype (%): 1% and 2%
  Population Mitotic Cells (%): 88% and 65%
  Population Normal (%): 83%
  Population Pyknosed Nuclei (%): 2% and 3%
  Population Tubulin-Different-Phenotype (%): 24% and 36%
  Total Cell Count: 1720 and 1259
[6]
  Population Apoptotic (%): 41% and 63%
  Population Fragmented Nuclei (%): 13% and 10%
  Population Healthy Nuclei (%): 82% and 86%
  Population Hoechst High Intensity Objects (%): 12%
  Population Membrane Permeable-Phenotype (%): 4% and 1%
  Population Mitochondria Different-Phenotype (%): 4% and 5%
  Population Mitotic Cells (%): 58% and 36%
  Population Normal (%): 87%
  Population Pyknosed Nuclei (%): 3% and 2%
  Population Tubulin-Different-Phenotype (%): 46% and 47%
  Total Cell Count: 1114 and 939

## CN(C)[C@H]1CC[C@H](Nc2ncc3ncnc(Nc4ccc(F)c(Cl)c4)c3n2)CC1
[1]
  Population Apoptotic (%): 46% and 50%
  Population Fragmented Nuclei (%): 4% and 5%
  Population Healthy Nuclei (%): 88% and 87%
  Population Hoechst High Intensity Objects (%): 9% and 10%
  Population Membrane Permeable-Phenotype (%): 2% and 1%
  Population Mitochondria Different-Phenotype (%): 14% and 10%
  Population Mitotic Cells (%): 53% and 50%
  Population Normal (%): 90% and 89%
  Population Pyknosed Nuclei (%): 7%
  Population Tubulin-Different-Phenotype (%): 45% and 36%
  Total Cell Count: 608 and 681
[2]
  Population Apoptotic (%): 30% and 17%
  Population Fragmented Nuclei (%): 6% and 7%
  Population Healthy Nuclei (%): 82% and 79%
  Population Hoechst High Intensity Objects (%): 47% and 50%
  Population Membrane Permeable-Phenotype (%): 3% and 4%
  Population Mitochondria Different-Phenotype (%): 6% and 5%
  Population Mitotic Cells (%): 69% and 82%
  Population Normal (%): 52% and 49%
  Population Pyknosed Nuclei (%): 10% and 13%
  Population Tubulin-Different-Phenotype (%): 33% and 29%
  Total Cell Count: 768 and 714
[3]
  Population Apoptotic (%): 40% and 51%
  Population Fragmented Nuclei (%): 7% and 8%
  Population Healthy Nuclei (%): 87% and 88%
  Population Hoechst High Intensity Objects (%): 10% and 11%
  Population Membrane Permeable-Phenotype (%): 2% and 1%
  Population Mitochondria Different-Phenotype (%): 4% and 3%
  Population Mitotic Cells (%): 60% and 48%
  Population Normal (%): 89% and 88%
  Population Pyknosed Nuclei (%): 4% and 2%
  Population Tubulin-Different-Phenotype (%): 21% and 22%
  Total Cell Count: 1021 and 1110
[4]
  Population Apoptotic (%): 17% and 13%
  Population Fragmented Nuclei (%): 8% and 9%
  Population Healthy Nuclei (%): 82% and 77%
  Population Hoechst High Intensity Objects (%): 44% and 49%
  Population Membrane Permeable-Phenotype (%): 2%
  Population Mitochondria Different-Phenotype (%): 2% and 4%
  Population Mitotic Cells (%): 82% and 86%
  Population Normal (%): 55% and 50%
  Population Pyknosed Nuclei (%): 8% and 13%
  Population Tubulin-Different-Phenotype (%): 24% and 21%
  Total Cell Count: 1161 and 1002
[5]
  Population Apoptotic (%): 17% and 35%
  Population Fragmented Nuclei (%): 23% and 21%
  Population Healthy Nuclei (%): 74% and 76%
  Population Hoechst High Intensity Objects (%): 12% and 15%
  Population Membrane Permeable-Phenotype (%): 4% and 3%
  Population Mitochondria Different-Phenotype (%): 0%
  Population Mitotic Cells (%): 82% and 64%
  Population Normal (%): 87% and 84%
  Population Pyknosed Nuclei (%): 2% and 1%
  Population Tubulin-Different-Phenotype (%): 9% and 13%
  Total Cell Count: 2456 and 2598
[6]
  Population Apoptotic (%): 24% and 15%
  Population Fragmented Nuclei (%): 22% and 17%
  Population Healthy Nuclei (%): 74%
  Population Hoechst High Intensity Objects (%): 36% and 42%
  Population Membrane Permeable-Phenotype (%): 3%
  Population Mitochondria Different-Phenotype (%): 0%
  Population Mitotic Cells (%): 75% and 84%
  Population Normal (%): 63% and 57%
  Population Pyknosed Nuclei (%): 3% and 7%
  Population Tubulin-Different-Phenotype (%): 14% and 15%
  Total Cell Count: 2410 and 1820

Source: ChEMBL document CHEMBL5303300, “EUbOPEN Chemogenomics Library - Multiplex” (2023)
